The test system of assay [1] is Streptococcus pneumoniae. In words: Antimicrobial activity against Streptococcus pneumoniae assessed as growth inhibition in presence of trypsin. It is filed as functional, organism-based. The gist of the method: (§1)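 Strains in GM17 at 37°C, diluted 1:50 from overnight and grown to OD600 0.2, then exposed to peptide dilutions. OD600 read every 30 min. MIC = lowest inhibiting concentration when untreated cells reach half-maximal OD. At least triplicate.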

The test system of assay [2] is Micrococcus flavus. In words: Antimicrobial activity against Micrococcus flavus assessed as growth inhibition in presence of leucine aminopeptidase. It is filed as functional. Put shortly: (§2)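 Broth microdilution MIC in GM17 in 96-well plates. Overnight M. flavus culture diluted 1:50 and grown to OD600 0.2, then 150 µl culture mixed with 50 µl medium containing serial peptide concentrations. Incubated overnight at a temperature suited to the strain (M. flavus grown at 30°C), with OD600 read every 30 min. MIC is the lowest concentration inhibiting growth, read when untreated cells reach half-maximal OD. At least triplicate.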

The test system of assay [3] is Streptococcus pneumoniae. Put plainly: Antimicrobial activity against Streptococcus pneumoniae assessed as growth inhibition in presence of leucine aminopeptidase. It is filed as functional, organism-based. The gist of the method: (§3)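 Leader cleaved by 30 min incubation at 37°C with leucine aminopeptidase in phosphate buffer, pH 7.4. Strains in GM17 at 37°C, diluted 1:50 from overnight and grown to OD600 0.2, then mixed with peptide dilutions. OD600 monitored every 30 min. MIC = lowest concentration inhibiting growth, read when untreated cultures reach half-maximal OD. At least triplicate.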

Assay [4] deals with Micrococcus flavus. In words: Antimicrobial activity against Micrococcus flavus assessed as growth inhibition in presence of trypsin. It is filed as functional. Put shortly: as §2
The test system of assay [5] is Enterococcus faecalis. Put plainly: Antimicrobial activity against Enterococcus faecalis assessed as growth inhibition in presence of leucine aminopeptidase. It is filed as functional, organism-based. Put shortly:
as §3

For assay [6], the system named is Staphylococcus aureus. Put plainly: Antimicrobial activity against Staphylococcus aureus assessed as growth inhibition in presence of leucine aminopeptidase. Type of assay: functional, organism-based. The gist of the method: as §3
Assay [7] has as its system Streptococcus mitis. Put plainly: Antimicrobial activity against Streptococcus mitis assessed as growth inhibition in presence of leucine aminopeptidase. It is filed as functional, organism-based. Put shortly:
as §3

Assay [8] concerns Streptococcus mitis. In words: Antimicrobial activity against Streptococcus mitis assessed as growth inhibition in presence of trypsin. Type of assay: functional, organism-based. The gist of the method:
as §1

Assay [9] concerns Enterococcus faecalis. In words: Antimicrobial activity against Enterococcus faecalis assessed as growth inhibition in presence of trypsin. It is filed as functional, organism-based. The gist of the method: as §1
Assay [10] concerns Micrococcus flavus. In words: Antimicrobial activity against Micrococcus flavus assessed as growth inhibition. Type of assay: functional. Put shortly:
as §2

Assay [11] has as its system Staphylococcus aureus. In words: Antimicrobial activity against Staphylococcus aureus assessed as growth inhibition in presence of trypsin. Type of assay: functional, organism-based. Put shortly:
as §1

Values after ≈ are worked out from the molar mass of the structure shown. Active and inactive are the calls of the source. Peptide text beside a SMILES is read from it.

The term MIC denotes the smallest concentration in the dilution series that meets the test's criterion for growth inhibition. With `CC[C@H](C)[C@H](NC(=O)[C@H](Cc1ccccc1)NC(=O)[C@H](CO)NC(=O)[C@H](CC(C)C)NC(=O)[C@@H](NC(=O)[C@H](C)NC(=O)[C@H](CO)NC(=O)[C@H](CS)NC(=O)[C@@H](NC(=O)[C@@H](NC(=O)[C@@H](NC(=O)[C@@H](N)CO)[C@@H](C)O)[C@@H](C)CC)[C@@H](C)CC)[C@@H](C)O)C(=O)N[C@@H](C)C(=O)N[C@@H](CO)C(=O)N[C@@H](Cc1ccc(O)cc1)C(=O)N[C@@H](CC(C)C)C(=O)NCC(=O)N[C@@H](CO)C(=O)N[C@@H](C)C(=O)N[C@@H](CCC(N)=O)C(=O)N[C@H](C(=O)N[C@@H](CCCNC(=N)N)C(=O)N[C@@H](CS)C(=O)NCC(=O)N[C@@H](CCCCN)C(=O)N[C@@H](CC(=O)O)C(=O)N[C@@H](CC(N)=O)C(=O)N[C@@H](CCCCN)C(=O)N[C@@H](CCCCN)C(=O)N[C@@H](CCCCN)C(=O)O)[C@@H](C)O` (H-STIICSATLSFIASYLGSAQTRCGKDNKKK-OH), the “growth inhibition (GI)” value in the assay with Streptococcus pneumoniae [1], in the assay with Streptococcus pneumoniae [3], with Enterococcus faecalis [5], with Staphylococcus aureus [6], with Streptococcus mitis [7] and in the assay on Streptococcus mitis [8] was “inactive” each time. The “growth inhibition (GI)” value in the assay with Enterococcus faecalis [9] and in the assay on Staphylococcus aureus [11] was “inactive” in each case. Moreover, the minimum inhibitory concentration (MIC) turned out to be 8.5 µM with Micrococcus flavus [2], 10 µM with Micrococcus flavus [4] and 85 µM (≈ 271 µg/mL) with Micrococcus flavus [10].

Regarding `CC[C@H](C)[C@H](NC(=O)CNC(=O)[C@H](CO)NC(=O)[C@@H](NC(=O)[C@H](C)NC(=O)[C@H](C)NC(=O)[C@H](CO)NC(=O)[C@@H](NC(=O)[C@H](CS)NC(=O)[C@@H](NC(=O)[C@H](CCCCN)NC(=O)[C@H](CO)NC(=O)[C@H](CO)NC(=O)[C@H](C)NC(=O)[C@H](C)NC(=O)[C@H](C)NC(=O)[C@H](CO)NC(=O)[C@H](CCCCN)NC(=O)[C@H](CC(C)C)NC(=O)[C@@H](NC(=O)[C@@H](NC(=O)[C@@H]1CCCN1C(=O)[C@@H](NC(=O)[C@@H]1CCCN1C(=O)[C@@H](NC(=O)[C@@H](N)Cc1c[nH]c2ccccc12)[C@@H](C)O)[C@@H](C)O)[C@@H](C)CC)[C@@H](C)CC)C(C)C)[C@@H](C)CC)C(C)C)C(=O)NCC(=O)NCC(=O)N[C@@H](CC(C)C)C(=O)N[C@H](C(=O)N[C@@H](CO)C(=O)N[C@@H](Cc1ccc(O)cc1)C(=O)N[C@@H](CC(N)=O)C(=O)N[C@@H](CC(N)=O)C(=O)N[C@@H](CC(=O)O)C(=O)N[C@@H](CS)C(=O)N[C@@H](CC(C)C)C(=O)NCC(=O)O)C(C)C` (H-WTPTPIILKSAAASSKVCISAAVSGIGGLVSYNNDCLG-OH), the “growth inhibition (GI)” value in the assay on Streptococcus pneumoniae [1], in the assay with Streptococcus pneumoniae [3], in the assay on Enterococcus faecalis [5], in the assay with Staphylococcus aureus [6], in the assay on Streptococcus mitis [7] and with Streptococcus mitis [8] was “inactive” in each case. Besides, the “growth inhibition (GI)” value in the assay on Enterococcus faecalis [9] and in the assay on Staphylococcus aureus [11] was “inactive” throughout. Besides, the minimal inhibitory concentration (MIC) in the assay with Micrococcus flavus [4] was found to be 0.6 µM; with Micrococcus flavus [10], 80 µM (≈ 301 µg/mL).

Regarding `C=C(NC(=O)[C@H](NC(=O)[C@@H](Cc1cnc[nH]1)NC(=O)[C@H](NC(=O)[C@@H](CO)NC(=O)[C@H]1CS[C@H](C)[C@@H]2NC(=O)[C@@H](C)NC(=O)[C@@H](NC(=O)[C@@H](CCCCN)NC(=O)[C@@H](CCSC)NC(=O)[C@@H](CC(N)=O)[C@H]3CS[C@H](C)[C@H](NC(=O)[C@@H](CCCCN)NC(=O)[C@H]4CS[C@H](C)[C@H](NC(=O)[C@H]5CSC[C@H](NC(=O)/C(=C/C)NC(=O)[C@H](N)[C@H](C)CC)C(=O)N[C@H]([C@H](C)CC)C(=O)NC(=C)C(=O)N[C@H](CC(C)C)C(=O)N5)C(=O)N5CCC[C@@H]5C(=O)NCC(=O)N4)C(=O)NCC(=O)N[C@H](C)C(=O)N[C@H](CC(C)C)C(=O)N[C@H](CCSC)C(=O)NCC(=O)N3)[C@@H](C)SC[C@@H](NC2=O)C(=O)N[C@H](Cc2cnc[nH]2)C(=O)N1)[C@H](C)CC)C(C)C)C(=O)N[C@H](CCCCN)C(=O)O` [PRENISIN], the MIC is 0.004 µM with Micrococcus flavus [4] and 20 µM (≈ 66.2 µg/mL) in the assay on Micrococcus flavus [10].
